Compound activity (PubChem)
KCNK9 inh: inhibitors of human KCNK9 two-pore domain potassium channel | Q9NPC2 | HEK293 KCNK9, FluxOR thallium flux fluorescence; stronger effect = lower value | B-score at 10 µM | 1.2% of 310,000 active | AID 488922;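 active = ratio B-score over 3 SD below the library mean, with starting fluorescence within 5 SD of its mean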;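 note: negative B-score means less thallium flux so channel inhibition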
Target sequence (Q9NPC2 whole entry, looked up, the tested form may be a part): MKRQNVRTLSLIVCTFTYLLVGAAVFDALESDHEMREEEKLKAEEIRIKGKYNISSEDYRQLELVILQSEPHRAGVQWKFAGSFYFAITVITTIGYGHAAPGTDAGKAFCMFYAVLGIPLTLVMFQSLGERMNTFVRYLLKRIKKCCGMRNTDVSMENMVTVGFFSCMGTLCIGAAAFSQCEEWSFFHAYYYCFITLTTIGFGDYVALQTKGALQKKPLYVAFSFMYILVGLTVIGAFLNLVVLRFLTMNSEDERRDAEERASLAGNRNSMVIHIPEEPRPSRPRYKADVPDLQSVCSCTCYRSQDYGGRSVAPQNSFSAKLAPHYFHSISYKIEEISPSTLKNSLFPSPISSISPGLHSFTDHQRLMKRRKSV
hERG rescue: shields human hERG channel from block by proarrhythmic agents | CHO-hERG, FluxOR thallium flux, dofetilide IC70 present | activation (rescue from dofetilide block), less the hit threshold, % at 10 µM | AID 1511 | 0.51% of 310,000 active | Q12809;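 active = activation above the mean of controls blocked by dofetilide plus 5 SD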;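 note: thallium influx through hERG after potassium depolarization seen as dye fluorescence rise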
Kir21 inh: inhibitors of mouse Kir2.1 inward-rectifier potassium channel; AID 1672; B-score at 10 µM; P35561; 0.85% of 310,000 active; HEK293-Kir2.1, FluxOR thallium flux fluorescence; stronger effect = lower value;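 active = fluorescence ratio B-score at or below minus 3 SD of library scores, with starting-brightness B-score within 2 SD, cut at about -4.2 in these data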;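 note: channel flux triggered by added potassium and thallium sulfate stimulus; B-score of peak minus minimum fluorescence over baseline after thallium stimulus; more negative B-score means stronger Kir2.1 block with less thallium influx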
KCNQ1 inh: inhibitors of human KCNQ1 potassium channel; P51787; CHO-K1 KCNQ1, FluxOR thallium flux fluorescence; stronger effect = higher value; B-score at 10 µM; 1.3% of 310,000 active;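 active = compounds whose thallium flux B-score, printed positive for inhibition, exceeds three library SD while starting fluorescence stays within three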;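 note: channel opened by potassium depolarization with thallium stimulus after 20 min compound exposure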
KCNK3 inh: human KCNK3 channel inhibition, primary screen | CHO-KCNK3 thallium flux, FluxOR fluorescence; stronger effect = lower value | 0.84% of 340,000 active | B-score at 10 µM | O14649;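 active = B-score under library mean minus 4 SD, starting fluorescence ratio at most library mean plus 5 SD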;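 note: more negative B-score means stronger inhibition of thallium flux through KCNK3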
Target sequence (O14649 whole entry, looked up): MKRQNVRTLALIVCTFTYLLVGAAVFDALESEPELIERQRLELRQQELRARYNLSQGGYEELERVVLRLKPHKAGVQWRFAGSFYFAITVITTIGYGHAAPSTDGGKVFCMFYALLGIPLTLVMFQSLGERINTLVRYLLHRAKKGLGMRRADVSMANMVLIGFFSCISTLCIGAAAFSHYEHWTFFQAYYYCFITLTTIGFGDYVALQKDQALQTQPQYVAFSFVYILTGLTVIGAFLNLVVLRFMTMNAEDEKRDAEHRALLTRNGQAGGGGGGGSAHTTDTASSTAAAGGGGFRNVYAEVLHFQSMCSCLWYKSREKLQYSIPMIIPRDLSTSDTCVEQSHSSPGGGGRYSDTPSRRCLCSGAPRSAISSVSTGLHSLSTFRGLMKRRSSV
KCNQ1 act: human KCNQ1 channel potentiation or activation; CHO-K1 KCNQ1, thallium flux FluxOR fluorescence; stronger effect = higher value; B-score at 10 µM; 0.35% of 310,000 active;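 active = fluorescence ratio B-score, a plate-corrected score, at least three library SD, with initial intensity B-score within 5 SD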
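System: Stable KCNQ1 CHO-K1 line | Incubation: 90 min dye loading and 20 min compound exposure, both at room temperature | Measure: Ratio B score | Medium: Assay buffer for compound exposure, DMSO matched across wells | Compound dosing: Single-concentration screen | Probe or stimulus: K+/Tl+ depolarizing stimulus | Measured by: Kinetic FluxOR fluorescence, 10 s baseline plus 110 s post-stimulus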
KCNK3 inh conf: human KCNK3 channel inhibition, confirmation assay; ratio percent of control, % at 10 µM; 99% of 2,400 active; shares compounds with KCNK3 inh; AID 651638; CHO-KCNK3 thallium flux, FluxOR fluorescence; 0% buffer, 100% carvedilol maximal block;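 active = ratio percent of control, averaged over triplicates, above buffer control mean plus 5 SD, cut at about 64% in these data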;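 note: ratio is the fluorescence rise from min to max over baseline after thallium stimulus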
KCNK3 noninduced: counter-screen for KCNK3 inhibitors: effect in non-induced cells; 40% of 2,400 active; non-induced KCNK3 parental cells, FluxOR thallium flux; stronger effect = lower value; thallium flux ratio (lower = more inhibition) at 10 µM; shares compounds with KCNK3 inh; AID 651747;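 active = thallium flux ratio, averaged over three wells, more than 5 SD below the buffer control mean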;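 note: host cells are CHO cells without KCNK3 induction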
Of the large screens only hits and unclear results are named; the others gave an inactive call (follow-up assays come after a bar, where shown). Hits are enriched below; roughly 3.7% of the tested compounds scored in any of these assays.

COc1ccc(S(N)(=O)=O)cc1C(=O)OCCCOc1ccc(F)cc1	none
COCCOCCn1c(/C=C/c2ccccc2)nc2ccccc21	KCNK3 inh -9.2 | KCNK3 inh conf 93 | KCNK3 noninduced inactive
O=C(NCc1ccncc1)c1cc(-c2ccc(Cl)cc2)oc1C(F)(F)F	none
CCC(C)c1ccc(NC(=O)C2CC3CCC2C3)cc1 (stereo not drawn)	KCNK9 inh -6.58, KCNK3 inh -9.44 | KCNK3 inh conf 116.3 | KCNK3 noninduced inactive
COc1ccc(CCn2c(C)cc(C(=O)CSc3nnnn3-c3ccccc3)c2C)cc1	none
CCCCCCNS(=O)(=O)c1ccc(Cl)s1	KCNK3 inh -9.2 | KCNK3 inh conf 94 | KCNK3 noninduced inactive
C=CCc1cccc2cc(C(=O)Nc3ccccc3C(=O)O)c(=O)oc12	none (no result: KCNK9 inh, hERG rescue, Kir21 inh, KCNQ1 inh, KCNQ1 act)
CC(=O)N(/N=C1/C(=O)Nc2ccccc21)c1ccccc1	KCNK3 inh -9 | KCNK3 inh conf 125 | KCNK3 noninduced 0.12
COCCNC(=S)N/N=C/c1c2ccccc2cc2ccccc12	KCNK3 inh -14 | KCNK3 inh conf 110 | KCNK3 noninduced inactive
CC1CCCCC1NC(=O)c1ccc2c(c1)[nH]c(=O)n2C1CCCC1 (stereo not drawn)	KCNK3 inh -9.5 | KCNK3 inh conf 105 | KCNK3 noninduced inactive
COc1ccccc1-n1c(SCC(=O)Nc2ccccc2F)nc2[nH]ncc2c1=O	KCNK3 inh -9.58 | KCNK3 inh conf 114.0 | KCNK3 noninduced inactive
O=[N+]([O-])c1ccc(/C=N/Nc2nc(N3CCCC3)nc(N3CCCC3)n2)o1	none
COc1ccc(OC)c(NC(=O)C2CC(=O)N(Cc3ccco3)C2)c1 (stereo not drawn)	none (no result: KCNK9 inh, hERG rescue, Kir21 inh, KCNQ1 inh, KCNQ1 act)
CCn1c2ccccc2c2cc(NC(=O)c3ccc(Br)o3)ccc21	KCNK3 inh -11 | KCNK3 inh conf 116 | KCNK3 noninduced inactive
Cc1noc(C)c1COc1ccccc1C(=O)NCCc1ccccc1	none (no result: KCNK9 inh, hERG rescue, Kir21 inh, KCNQ1 inh, KCNQ1 act)
CCN(CC)c1ccc(S(=O)(=O)N(CC)CC)cc1NC(=O)C1CCCC1	KCNK3 inh -9.41 | KCNK3 inh conf 96.7 | KCNK3 noninduced inactive
Cn1c(SCC(=O)N/N=C/c2cccs2)nc2ccccc21	none
CC1CCCCC1NC(=O)COC(=O)c1ccc2c(=O)n3c(nc2c1)CCC3 (stereo not drawn)	none (no result: KCNK9 inh, hERG rescue, Kir21 inh, KCNQ1 inh, KCNQ1 act)
CCN(CC)S(=O)(=O)c1cc(NC(=S)NC(=O)C2CCCC2)ccc1C	KCNK3 inh -15.6 (no result: KCNK9 inh, hERG rescue, Kir21 inh, KCNQ1 inh, KCNQ1 act) | KCNK3 inh conf 101.0 | KCNK3 noninduced inactive
O=C(c1ccc2ccccc2c1)C1CCCN(C(=O)CCn2cnnn2)C1 (stereo not drawn)	none
COC(=O)c1ccc(N2C(=O)Nc3ccccc3N2O)cc1	none
c1ccc(-c2nc(N3CCCCCC3)nc(-n3ccnc3)n2)cc1	KCNK9 inh -7, KCNK3 inh -10 | KCNK3 inh conf 122 | KCNK3 noninduced inactive
N#Cc1c(NC(=O)CSc2n[nH]c(N)n2)oc(-c2ccccc2)c1-c1ccccc1	none
Cc1ccc(OC(C)C(=O)N(Cc2cccs2)C2CCS(=O)(=O)C2)cc1C (stereo not drawn)	none
Cc1ccc(NC(=O)c2cc(C(C)(C)C)nn2Cc2ccccc2)cc1	KCNK3 inh -16.2 | KCNK3 inh conf 147.7 | KCNK3 noninduced inactive
Cc1ccc(Nc2cc(Cl)nc(N)n2)c([N+](=O)[O-])c1	none (no result: KCNK9 inh, hERG rescue, Kir21 inh, KCNQ1 inh, KCNQ1 act)
O=C(CC1CCC1)NC(c1ccccc1)c1ccccc1	none
Cc1noc(C)c1COc1ccccc1C(=O)NCc1ccccc1Cl	KCNK3 inh -8.8 | KCNK3 inh conf 105 | KCNK3 noninduced inactive
O=C(Nc1ccccc1N1CCCCC1)c1ccc([N+](=O)[O-])o1	none (no result: KCNK9 inh, hERG rescue, Kir21 inh, KCNQ1 inh, KCNQ1 act)
C=CCn1c(C)cc(C(=O)COc2ccc(N(C)S(=O)(=O)c3ccc(NC(C)=O)cc3)cc2)c1C	KCNK3 inh -12 (no result: KCNK9 inh, hERG rescue, Kir21 inh, KCNQ1 inh, KCNQ1 act) | KCNK3 inh conf 105 | KCNK3 noninduced inactive
COc1cccc2cc(C(=O)Nc3ccccc3Cl)/c(=N/NS(=O)(=O)c3ccccc3)oc12	none
CC1CCCN(C(=O)c2ccc(Cl)c(S(=O)(=O)N3CCCCCC3)c2)C1 (stereo not drawn)	none (no result: KCNK9 inh, hERG rescue, Kir21 inh, KCNQ1 inh, KCNQ1 act)
CCc1c(C)nc2cc(-c3ccc(OC)c(OC)c3)nn2c1N1CCC(C)CC1	KCNK3 inh -8.94 | KCNK3 inh conf 103.7 | KCNK3 noninduced inactive
Cc1ccc(NC(=O)CN2CCN(Cc3ccccc3)CC2)cc1Cl	none
O=C(CSc1nc2ccccc2c(=O)n1Cc1ccco1)c1ccc(F)cc1	KCNK3 inh -9.56 | KCNK3 inh conf 112.3 | KCNK3 noninduced inactive
CCc1c(C)nc2cc(-c3ccc(OC)c(OC)c3)nn2c1N1CCCC1	KCNK3 inh -9.63 | KCNK3 inh conf 109.0 | KCNK3 noninduced inactive
CCCCOc1ccc(C(=O)NNC(=S)NC(=O)CC)cc1	none
CCOC(=O)C1CCCN(c2c(NCCc3ccc(Cl)cc3)c(=O)c2=O)C1 (stereo not drawn)	none
COc1ccc(C)cc1NC(=O)c1sc2ncnc(N3CCN(c4ccccn4)CC3)c2c1C	KCNK3 inh -10.7 | KCNK3 inh conf 115.7 | KCNK3 noninduced inactive
COc1ccc(S(=O)(=O)N2CCN(C(=O)c3ccc([N+](=O)[O-])o3)CC2)cc1	none
O=C(N1CCCC1)C12CC3CCC(CC(C3)C1)C2	KCNK3 inh -12 | KCNK3 inh conf 86 | KCNK3 noninduced inactive
C=CCn1c(SCC(=O)c2cccs2)nc2sc(C)c(C)c2c1=O	KCNK3 inh -9.5 | KCNK3 inh conf 115 | KCNK3 noninduced 0.15
COc1ccc(Br)cc1CN(C)CC(=O)NCCc1ccccc1	Kir21 inh -5.54, KCNK3 inh -10.2 | KCNK3 inh conf 101.7 | KCNK3 noninduced inactive
C/C(=N\Nc1cccc2cccnc12)c1ccccc1O	KCNK3 inh -10.4 | KCNK3 inh conf 108.0 | KCNK3 noninduced inactive
O=C(COC(=O)c1cc(Br)ccc1O)Nc1cc(S(=O)(=O)N2CCCC2)ccc1Cl	KCNK9 inh -6.62, KCNK3 inh -9.5 | KCNK3 inh conf 96.0 | KCNK3 noninduced inactive
COc1ccccc1-c1c(C)oc2c(CN3CCN(CCO)CC3)c(O)ccc2c1=O	KCNK3 inh -20 | KCNK3 inh conf 59 | KCNK3 noninduced inactive
Cc1ccc(-c2nc(NC(=O)c3cc(C(C)(C)C)nn3C)sc2C)cc1Cl	KCNQ1 inh 10, KCNK3 inh -9.19 | KCNK3 inh conf 96.3 | KCNK3 noninduced 0.143
CC(=O)Oc1c(/C=C(\C#N)C(N)=O)[nH]c2ccccc12	Kir21 inh -5, KCNK3 inh -9 | KCNK3 inh conf 101 | KCNK3 noninduced 0.14
Cc1sc2ncnc(N3CCC(C(=O)Nc4ccccc4C(C)(C)C)CC3)c2c1C	none
COc1ccc(CN2[C@@H](CC(=O)O)c3ccc(C(F)(F)F)cc3S2(=O)=O)cc1	none (no result: KCNK3 inh)
